Data set [1] in a line: Therapeutic index, ratio of CC50 for human MT4 cells to EC50 for Human immunodeficiency virus 1. It counts as cell-based. Conditions: read-out: Ratio CC50/EC50; call rule not given here. The gist of the method:
(§1)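 Antiviral activity taken as the concentration giving 50% protection of HIV-1-infected MT-4 cells. Cytotoxicity was read as 50% cell death in the same cells. Therapeutic index = CC₅₀/EC₅₀.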

Data set [2] is described as follows: Cytotoxicity against human MT4 cells by MTT assay. It counts as cell-based. A digest of the protocol: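 CC₅₀ was the concentration causing 50% death of MT-4 cells, in the same cells used for the HIV-1 cytoprotection assay. This value feeds the CC₅₀/EC₅₀ ratio.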
Data set [3] deals with Human immunodeficiency virus 1. Briefly: Antiviral activity against Human immunodeficiency virus 1 infected in human MT4 cells assessed as inhibition of virus-induced cytopathic effect by MTT assay. It counts as functional, organism-based. Conditions: Human immunodeficiency virus 1, MT4. A digest of the protocol: as §1
Data set [4] deals with T1, Human immunodeficiency virus type 1 integrase (Human immunodeficiency virus 1, UniProt Q7ZJM1). Briefly: Inhibition of wild type HIV-1 integrase strand transfer activity after 30 mins. A digest of the protocol:
(§2)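 IC₅₀ is the concentration giving 50% inhibition of HIV-1 integrase enzymatic activity, determined separately for 3′-processing and for strand transfer.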

Data set [5] has as its target T1, Human immunodeficiency virus type 1 integrase. Kind of data set: Inhibition of wild type HIV-1 integrase 3' processing activity after 30 mins. A digest of the protocol: as §2
The target is the same in data set [6]. Kind of data set: Inhibition of HIV-1 His6-tagged integrase assessed as inhibition of LEDGF/p75-integrase interaction incubated 30 mins prior to flag-tagged LEDGF/p75 addition measured after 1 hr by AlphaScreen assay. The gist of the method:
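IC₅₀ is the concentration giving 50% inhibition of the interaction between LEDGF/p75 and HIV-1 integrase.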

The nature of data set [7]: Drug uptake in human CEM cell nucleus at 40 uM after 1 to 3 hrs by Draq5 staining-based confocal microscopy. The settings on record: ccrf-cem. It counts as ADME. A digest of the protocol: (§3)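 CEM, HCT116 and Panc-1 cells were treated with the fluorescein-labelled stapled peptide for 3 h. Uptake was imaged by confocal microscopy with Draq5 nuclear staining.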
The subject of data set [8] is MT4. Kind of data set: Cellular uptake in human MT4 cells at 10 to 500 uM after 1 hr by confocal microscopy. Type of data set: ADME, cell-based. Conditions: mt4, 1 h. A digest of the protocol: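 Fluorescein-labelled peptides were incubated with MT-4 cells for 1 h. Confocal z-stacks were taken at 0.3 step, with FITC excited at 488 nm and a cell-membrane dye at 543 nm.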

Data set [9] can be described thus: Drug uptake in human PANC1 cell nucleus at 40 uM after 1 to 3 hrs by Draq5 staining-based confocal microscopy. It counts as ADME. The settings on record: panc-1, 40 µM. The gist of the method:
as §3

A short description of data set [10]: Cellular uptake in human CEM cytoplasm at 40 uM after 1 to 3 hrs by Draq5 staining-based confocal microscopy. It counts as ADME. A digest of the protocol:
as §3

The nature of data set [11]: Cellular uptake in human HCT116 cell cytoplasm at 40 uM after 1 to 3 hrs by Draq5 staining-based confocal microscopy. The settings on record: hct-116, 40 µM. It counts as ADME. The gist of the method:
as §3

A short description of data set [12]: Drug uptake in human HCT116 cell nucleus at 40 uM after 1 to 3 hrs by Draq5 staining-based confocal microscopy. It counts as ADME. The settings on record: hct-116, 40 µM. A digest of the protocol: as §3
The nature of data set [13]: Cellular uptake in human PANC1 cell cytoplasm at 40 uM after 1 to 3 hrs by Draq5 staining-based confocal microscopy. Type of data set: ADME. Conditions: panc-1, 40 µM. The gist of the method:
as §3

The subject of data set [14] is Human immunodeficiency virus. Briefly: Antiviral activity against AMD3100-resistant Human immunodeficiency virus. It counts as functional, organism-based. Conditions: Human immunodeficiency virus 1.

Starred links: 1 amine or outer side, 2 acyl side, 3 side chain; linkers in the order of their positions; H or OH if unused. Positions of bridges follow the written chain, without caps; N, C: chain ends. Non-standard residues stand in square brackets, D forms with d. Residues, ends and D or L forms follow the SMILES beside them. αMeNva(5-ylidene) = C[C@@](CCC=[*:3])(N[*:1])C(=O)[*:2]; X1 = C[C@@](CCCCC=[*:3])(N[*:1])C(=O)[*:2]; X3 = C=CCCCC[C@](C)(N[*:1])C(=O)[*:2]; X2 = C=CC[C@](C)(N[*:1])C(=O)[*:2]; S5 = C=CCCC[C@](C)(N)C(=O)O

T1 sequence (Q7ZJM1 whole entry): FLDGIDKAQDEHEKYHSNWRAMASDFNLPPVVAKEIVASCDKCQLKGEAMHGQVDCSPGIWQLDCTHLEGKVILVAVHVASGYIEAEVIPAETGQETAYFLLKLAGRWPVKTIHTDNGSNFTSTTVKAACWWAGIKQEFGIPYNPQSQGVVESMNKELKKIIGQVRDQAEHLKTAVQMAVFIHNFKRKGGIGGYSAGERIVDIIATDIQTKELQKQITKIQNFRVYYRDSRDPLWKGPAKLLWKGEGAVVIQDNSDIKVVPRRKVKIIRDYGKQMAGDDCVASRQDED

As for `CC(C)C[C@@H]1NC(=O)[C@H](CCCCN)NC(=O)[C@H](CC(C)C)NC(=O)[C@@](C)(NC(=O)[C@H](Cc2ccccc2)NC(=O)[C@H](Cc2ccc(O)cc2)NC(=O)[C@H](C)NC(=O)[C@@H](N)[C@@H](C)O)CCC/C=C\CCC[C@@](C)(C(=O)NCC(=O)N[C@@H](CCCNC(=N)N)C(=O)N[C@@H](Cc2c[nH]c3ccccc23)C(=O)O)NC1=O` (H-TAYF[S5]LKL[S5]GRW-OH; staple (Z) 5-9), the selectivity ratio in [1] came out at 3. This molecule registered a half-maximal cytotoxic concentration (CC50) in data set [2] of 50 µM. In data set [3], the concentration for a half-maximal effect (EC50) is 20 µM. For the same molecule, the IC50 is 6 µM in [4], 9 µM in data set [5] and 14 µM in data set [6].

As to `CC(C)C[C@@H]1NC(=O)[C@H](CCCCN)NC(=O)[C@H](CC(C)C)NC(=O)[C@@](C)(NC(=O)[C@H](Cc2ccccc2)NC(=O)[C@H](Cc2ccc(O)cc2)NC(=O)[C@H](C)NC(=O)[C@@H](N)[C@@H](C)O)CCCC/C=C/CCCC[C@@](C)(C(=O)NCC(=O)N[C@@H](CCCNC(=N)N)C(=O)N[C@@H](Cc2c[nH]c3ccccc23)C(=O)O)NC1=O` (H-TAYF[X1]LKL[X1]GRW-OH; staple (E) 5-9), the IC50 in data set [4] came out at 44 µM; in [5], 48 µM.

With `CC(C)C[C@H](NC(=O)[C@H](Cc1ccccc1)NC(=O)[C@H](Cc1ccc(O)cc1)NC(=O)[C@H](C)NC(=O)[C@@H](N)[C@@H](C)O)C(=O)N[C@@H](CC(C)C)C(=O)N[C@@]1(C)CCC/C=C/CCC[C@@](C)(C(=O)N[C@@H](Cc2c[nH]c3ccccc23)C(=O)O)NC(=O)CNC(=O)[C@H](C)NC(=O)[C@H](CC(C)C)NC1=O` (H-TAYFLL[S5]LAG[S5]W-OH; staple (E) 7-11), the IC50 in data set [4] and in data set [5] was above 100 µM each time.

For the molecule `CC(C)C[C@@H]1NC(=O)[C@H](CCCCN)NC(=O)[C@H](CC(C)C)NC(=O)[C@@](C)(NC(=O)[C@H](Cc2ccccc2)NC(=O)[C@H](Cc2ccc(O)cc2)NC(=O)[C@H](C)NC(=O)[C@@H](NC(=O)c2ccc3c(c2)C(=O)OC32c3ccc(O)cc3Oc3cc(O)ccc32)[C@@H](C)O)CCC/C=C\CCC[C@@](C)(C(=O)NCC(=O)N[C@@H](CCCNC(=N)N)C(=O)N[C@@H](Cc2c[nH]c3ccccc23)C(=O)O)NC1=O` (mixture of isomers), the selectivity ratio in [1] is above 11. Moreover, the Drug uptake result in data set [7], in data set [8], in data set [9], in [10], in data set [11] and in data set [12] was “Active” throughout. Moreover, in data set [13], the Drug uptake result is reported as “Active”. This molecule also displayed a cytotoxic concentration (CC50) in data set [2] above 125 µM. Also, the EC50 in data set [3] worked out at 11 µM. Besides, the results for the IC50 in data set [4], in data set [5] and in [6] were 6 µM, 5 µM and 25 µM, respectively.

On to `CC(C)C[C@H](NC(=O)[C@H](CCCCN)NC(=O)[C@H](CC(C)C)NC(=O)[C@H](CC(C)C)NC(=O)[C@H](Cc1ccccc1)NC(=O)[C@H](Cc1ccc(O)cc1)NC(=O)[C@H](C)NC(=O)[C@@H](NC(=O)c1ccc2c(c1)C(=O)OC21c2ccc(O)cc2Oc2cc(O)ccc21)[C@@H](C)O)C(=O)N[C@@H](C)C(=O)NCC(=O)N[C@@H](CCCNC(=N)N)C(=O)N[C@@H](Cc1c[nH]c2ccccc12)C(=O)O` (mixture of isomers), for which the selectivity ratio in data set [1] turned out to be 5. Also, in data set [8], the Drug uptake result is “Not Active”. Further, in data set [2], the midpoint of cytotoxicity, the CC50, lay at 70 µM. In addition, the half-maximal effective concentration (EC50) in data set [3] was determined as 13 µM. The half-maximal inhibitory concentration (IC50) in [4] was 6.2 µM; in data set [5], 17.5 µM; in [6], 25 µM.

Turning to `C=CCCC[C@](C)(NC(=O)[C@H](CC(C)C)NC(=O)[C@@H](NC(=O)[C@H](CC(C)C)NC(=O)[C@](C)(CCCC=C)NC(=O)[C@H](Cc1ccccc1)NC(=O)[C@H](Cc1ccc(O)cc1)NC(=O)[C@H](C)NC(=O)[C@@H](N)[C@@H](C)O)[C@@H](C)CC)C(=O)NCC(=O)N[C@@H](CCCNC(=N)N)C(=O)N[C@@H](Cc1c[nH]c2ccccc12)C(=O)O` (H-TAYF[S5]LIL[S5]GRW-OH), the selectivity ratio in data set [1] worked out at 1.6. In addition, in data set [2], the midpoint of cytotoxicity, the CC50, lay at 18 µM. Besides, the EC50 in data set [3] is 11 µM. The IC50 in [4] is 11 µM; in data set [5], 15 µM; in [6], above 100 µM.

On to `C=CCCC[C@](C)(NC(=O)CNC(=O)[C@H](C)NC(=O)[C@H](CC(C)C)NC(=O)[C@](C)(CCCC=C)NC(=O)[C@H](CC(C)C)NC(=O)[C@H](CC(C)C)NC(=O)[C@H](Cc1ccccc1)NC(=O)[C@H](Cc1ccc(O)cc1)NC(=O)[C@H](C)NC(=O)[C@@H](N)[C@@H](C)O)C(=O)N[C@@H](Cc1c[nH]c2ccccc12)C(=O)O` (H-TAYFLL[S5]LAG[S5]W-OH), for which the half-inhibitory concentration (IC50) in data set [4] and in data set [5] was above 100 µM throughout.

For `CC[C@H](C)[C@@H]1NC(=O)[C@H](CC(C)C)NC(=O)[C@@](C)(NC(=O)[C@H](Cc2ccccc2)NC(=O)[C@H](Cc2ccc(O)cc2)NC(=O)[C@H](C)NC(=O)[C@@H](N)[C@@H](C)O)CCC/C=C\CCC[C@@](C)(C(=O)NCC(=O)N[C@@H](CCCNC(=N)N)C(=O)N[C@@H](Cc2c[nH]c3ccccc23)C(=O)O)NC(=O)[C@H](CC(C)C)NC1=O` (H-TAYF[S5]LIL[S5]GRW-OH; staple (Z) 5-9), the selectivity ratio in [1] was found to be 8. In [2], this molecule gave a CC50 of 41 µM. For the same molecule, the concentration for a half-maximal effect (EC50) is 5 µM in data set [3] and 4.3 µM in data set [14]. The figures for the 50% inhibitory concentration (IC50) in [4], in [5] and in data set [6] were 25 µM, 22 µM and 5 µM, respectively.

Consider `C=CCCCC[C@](C)(NC(=O)[C@H](CC(C)C)NC(=O)[C@H](CCCCN)NC(=O)[C@H](CC(C)C)NC(=O)[C@](C)(CCCCC=C)NC(=O)[C@H](Cc1ccccc1)NC(=O)[C@H](Cc1ccc(O)cc1)NC(=O)[C@H](C)NC(=O)[C@@H](N)[C@@H](C)O)C(=O)NCC(=O)N[C@@H](CCCNC(=N)N)C(=O)N[C@@H](Cc1c[nH]c2ccccc12)C(=O)O` (H-TAYF[X3]LKL[X3]GRW-OH), for which the IC50 in [4] came out at 43 µM; in data set [5] it was 61 µM.

Regarding `CC(C)C[C@H](NC(=O)[C@H](CCCCN)NC(=O)[C@H](CC(C)C)NC(=O)[C@]1(C)CCC/C=C\CCC[C@](C)(N)C(=O)N[C@@H](C)C(=O)N[C@@H](Cc2ccc(O)cc2)C(=O)N[C@@H](Cc2ccccc2)C(=O)N1)C(=O)N[C@@H](C)C(=O)NCC(=O)N[C@@H](CCCNC(=N)N)C(=O)N[C@@H](Cc1c[nH]c2ccccc12)C(=O)O` (H-[S5]AYF[S5]LKLAGRW-OH; staple (Z) 1-5), the selectivity ratio in [1] was determined as 6. In data set [2], this molecule returned a CC50 of 25 µM. The EC50 in [3] amounted to 4 µM. Also, the IC50 was 19 µM in [4], 53 µM in data set [5] and above 100 µM in [6].

As to `C=CC[C@](C)(NC(=O)[C@H](CC(C)C)NC(=O)[C@H](CCCCN)NC(=O)[C@H](CC(C)C)NC(=O)[C@](C)(CC=C)NC(=O)[C@H](Cc1ccccc1)NC(=O)[C@H](Cc1ccc(O)cc1)NC(=O)[C@H](C)NC(=O)[C@@H](N)[C@@H](C)O)C(=O)NCC(=O)N[C@@H](CCCNC(=N)N)C(=O)N[C@@H](Cc1c[nH]c2ccccc12)C(=O)O` (H-TAYF[X2]LKL[X2]GRW-OH), the IC50 in data set [4] was above 111 µM; in data set [5], above 333 µM.

In the case of `CC(C)C[C@@H]1NC(=O)[C@H](CCCCN)NC(=O)[C@H](CC(C)C)NC(=O)[C@@](C)(NC(=O)[C@H](Cc2ccccc2)NC(=O)[C@H](Cc2ccc(O)cc2)NC(=O)[C@H](C)NC(=O)[C@@H](N)[C@@H](C)O)CC/C=C/CC[C@@](C)(C(=O)NCC(=O)N[C@@H](CCCNC(=N)N)C(=O)N[C@@H](Cc2c[nH]c3ccccc23)C(=O)O)NC1=O` (H-TAYF[αMeNva(5-ylidene)]LKL[αMeNva(5-ylidene)]GRW-OH; staple (E) 5-9), the midpoint of cytotoxicity in [2], the CC50, lay at 40 µM. Further, in data set [3], the EC50 is above 40 µM. The IC50 in data set [4] came to 83 µM; in data set [5], 90 µM; in [6] it was 14 µM.
